Experimental data from ChEMBL document CHEMBL1914430, “Synthesis of some new 1,3,5-trisubstituted pyrazolines bearing benzene sulfonamide as anticancer and anti-inflammatory agents” (Bioorg Med Chem Lett, 2011).

Key:
Format in all cases: functional
Rattus norvegicus [1] = assay: Antiinflammatory activity in Wistar rat assessed as inhibition of carrageenan-induced hind paw edema at 20 mg/kg, po administered 30 mins before carrageenan challenge measured after 5 hrs by plethysmometer
Outline: (§1)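 Wistar rats of either sex, 150–175 g, fasted 16 h, n = 6 per group. Compound given orally at 20 mg/kg as a suspension in 1% CMC in water (10 mL/kg); controls got vehicle only. After 30 min, 0.1 mL of 1% carrageenan in saline was injected subplantar into the left hind paw. Paw volume was measured by plethysmometer at 0, 3 and 5 h. Inhibition = (1 − Vt/Vc) × 100, reported as mean ± SEM.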

Rattus norvegicus [2] = assay: Antiinflammatory activity in Wistar rat assessed as inhibition of carrageenan-induced hind paw edema at 20 mg/kg, po administered 30 mins before carrageenan challenge measured after 3 hrs by plethysmometer; outline: as §1
TK-10 = assay: Anticancer activity against human TK10 cells assessed as cellular growth at 10 uM
Outline: (§2)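 NCI primary one-dose screen at 10⁻⁵ M against the ~60 human tumour cell line panel (leukemia, melanoma, lung, colon, CNS, ovarian, renal, prostate, breast). Read-out is cellular growth.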

SW-620 = assay: Anticancer activity against human SW620 cells assessed as cellular growth at 10 uM; outline: as §2
NCI-H460 = assay: Anticancer activity against human NCI-H460 cells assessed as cellular growth at 10 uM
Outline: (§3)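 Primary single-dose screen at 10⁻⁵ M, run under the NCI Drug Evaluation Branch protocol against the full panel of about 60 human tumour lines. The lines come from leukaemia, melanoma, lung, colon, CNS, ovarian, renal, prostate and breast cancers. Read-out is cellular growth.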

HCC 2998 = assay: Anticancer activity against human HCC2998 cells assessed as cellular growth at 10 uM
Outline: (§4)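 Primary one-dose screen at 10⁻⁵ M, run per the NCI Drug Evaluation Branch protocol on the full panel of about 60 human tumor lines. The panel covers nine cancer types: leukemia, melanoma, lung, colon, CNS, ovarian, renal, prostate and breast.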

MDA-MB-468 = assay: Anticancer activity against human MDA-MB-468 cells assessed as cellular growth at 10 uM; outline: as §3
SN12C = assay: Anticancer activity against human SN12C cells assessed as cellular growth at 10 uM; outline: as §3
MCF7 = assay: Anticancer activity against human MCF7 cells assessed as cellular growth at 10 uM; outline: as §4
UACC-257 = assay: Anticancer activity against human UACC257 cells assessed as cellular growth at 10 uM; outline: as §2
HOP-92 = assay: Anticancer activity against human HOP92 cells assessed as cellular growth at 10 uM; outline: as §4
ACHN = assay: Anticancer activity against human ACHN cells assessed as cellular growth at 10 uM; outline: as §4
A498 = assay: Anticancer activity against human A498 cells assessed as cellular growth at 10 uM; outline: as §4
HCT-116 = assay: Anticancer activity against human HCT116 cells assessed as cellular growth at 10 uM; outline: as §4
NCI-H522 = assay: Anticancer activity against human NCI-H522 cells assessed as cellular growth at 10 uM; outline: as §3
SK-MEL-2 = assay: Anticancer activity against human SK-MEL-2 cells assessed as cellular growth at 10 uM; outline: as §3
NCI/ADR-RES = assay: Anticancer activity against human NCI/ADR-RES cells assessed as cellular growth at 10 uM; outline: as §3
SK-MEL-28 = assay: Anticancer activity against human SK-MEL-28 cells assessed as cellular growth at 10 uM; outline: as §3
[3] = Anticancer activity against human Hs 578T cells assessed as cellular growth at 10 uM; outline: as §4
HCT-15 = assay: Anticancer activity against human HCT15 cells assessed as cellular growth at 10 uM; outline: as §4
DU-145 = assay: Anticancer activity against human DU145 cells assessed as cellular growth at 10 uM; outline: as §4
IGROV-1 = assay: Anticancer activity against human IGROV1 cells assessed as cellular growth at 10 uM; outline: as §4
A549 = assay: Anticancer activity against human A549 cells assessed as cellular growth at 10 uM; outline: as §4
OVCAR-5 = assay: Anticancer activity against human OVCAR5 cells assessed as cellular growth at 10 uM; outline: as §3
786-0 = assay: Anticancer activity against human 786-0 cells assessed as cellular growth at 10 uM; outline: as §4
MDA-MB-435 = assay: Anticancer activity against human MDA-MB-435 cells assessed as cellular growth at 10 uM; outline: as §4
BT-549 = assay: Anticancer activity against human BT549 cells assessed as cellular growth at 10 uM; outline: as §4
NCI-H226 = assay: Anticancer activity against human NCI-H226 cells assessed as cellular growth at 10 uM; outline: as §3
M14 = assay: Anticancer activity against human M14 cells assessed as cellular growth at 10 uM; outline: as §4
SK-MEL-5 = assay: Anticancer activity against human SK-MEL-5 cells assessed as cellular growth at 10 uM; outline: as §3
HT-29 = assay: Anticancer activity against human HT-29 cells assessed as cellular growth at 10 uM; outline: as §4
T47D = assay: Anticancer activity against human T47D cells assessed as cellular growth at 10 uM; outline: as §2
PC-3 = assay: Anticancer activity against human PC3 cells assessed as cellular growth at 10 uM; outline: as §3
KM12 = assay: Anticancer activity against human KM12 cells assessed as cellular growth at 10 uM; outline: as §4
COLO 205 = assay: Anticancer activity against human COLO205 cells assessed as cellular growth at 10 uM; outline: as §4
RPMI-8226 = assay: Anticancer activity against human RPMI8226 cells assessed as cellular growth at 10 uM; outline: as §3
Malme-3M = assay: Anticancer activity against human MALME-3M cells assessed as cellular growth at 10 uM; outline: as §4
MDA-MB-231 = assay: Anticancer activity against human MDA-MB-231 cells assessed as cellular growth at 10 uM; outline: as §4
NCI-H23 = assay: Anticancer activity against human NCI-H23 cells assessed as cellular growth at 10 uM; outline: as §3
OVCAR-3 = assay: Anticancer activity against human OVCAR3 cells assessed as cellular growth at 10 uM; outline: as §3
UACC-62 = assay: Anticancer activity against human UACC62 cells assessed as cellular growth at 10 uM; outline: as §2
SNB-19 = assay: Anticancer activity against human SNB19 cells assessed as cellular growth at 10 uM; outline: as §3
SK-OV-3 = assay: Anticancer activity against human SKOV3 cells assessed as cellular growth at 10 uM; outline: as §3
SF-268 = assay: Anticancer activity against human SF268 cells assessed as cellular growth at 10 uM; outline: as §3
HOP-62 = assay: Anticancer activity against human HOP62 cells assessed as cellular growth at 10 uM; outline: as §4
NCI-H322M = assay: Anticancer activity against human NCI-H322M cells assessed as cellular growth at 10 uM; outline: as §3
U-251 = assay: Anticancer activity against human U251 cells assessed as cellular growth at 10 uM; outline: as §2
SF-295 = assay: Anticancer activity against human SF295 cells assessed as cellular growth at 10 uM; outline: as §3
RXF 393 = assay: Anticancer activity against human RXF393 cells assessed as cellular growth at 10 uM; outline: as §3
EKVX = assay: Anticancer activity against human EKVX cells assessed as cellular growth at 10 uM; outline: as §4
SNB-75 = assay: Anticancer activity against human SNB75 cells assessed as cellular growth at 10 uM; outline: as §3
OVCAR-4 = assay: Anticancer activity against human OVCAR4 cells assessed as cellular growth at 10 uM; outline: as §3
OVCAR-8 = assay: Anticancer activity against human OVCAR8 cells assessed as cellular growth at 10 uM; outline: as §3
SF-539 = assay: Anticancer activity against human SF539 cells assessed as cellular growth at 10 uM; outline: as §3
UO-31 = assay: Anticancer activity against human UO31 cells assessed as cellular growth at 10 uM; outline: as §2
LOX IMVI = assay: Anticancer activity against human LOXIMVI cells assessed as cellular growth at 10 uM; outline: as §4

## COc1cc(C)c(Cl)cc1C1=NN(c2ccc(S(N)(=O)=O)cc2)C(/C=C/c2ccccc2)C1 (stereo not given)
Rattus norvegicus [1]
  inhibition in vivo at 20 mg/kg: 52.4%
Rattus norvegicus [2]
  inhibition in vivo at 20 mg/kg: 55.3%

## COc1cc(C)c(Cl)cc1C1=NN(c2ccc(S(N)(=O)=O)cc2)C(c2cccc(O)c2)C1 (stereo not given)
Rattus norvegicus [1]
  inhibition in vivo at 20 mg/kg: 16.7%
Rattus norvegicus [2]
  inhibition in vivo at 20 mg/kg: 39.5%

## COc1ccc(C2CC(c3cc(Cl)c(C)cc3OC)=NN2c2ccc(S(N)(=O)=O)cc2)cc1OC (stereo not given)
TK-10
  Activity: 112.95%
SW-620
  Activity: 93.6%
NCI-H460
  Activity: 89.78%
HCC 2998
  Activity: 99.94%
MDA-MB-468
  Activity: 94.62%
SN12C
  Activity: 87.41%
MCF7
  Activity: 80.37%
UACC-257
  Activity: 87.16%
HOP-92
  Activity: 101.2%
ACHN
  Activity: 83.96%
A498
  Activity: 111.51%
HCT-116
  Activity: 56.66%
NCI-H522
  Activity: 74.33%
SK-MEL-2
  Activity: 95.75%
Rattus norvegicus [1]
  inhibition in vivo at 20 mg/kg: 47.6%
NCI/ADR-RES
  Activity: 77.18%
SK-MEL-28
  Activity: 108.41%
[3]
  Activity: 100.69%
HCT-15
  Activity: 75.93%
DU-145
  Activity: 105.76%
IGROV-1
  Activity: 79.08%
Rattus norvegicus [2]
  inhibition in vivo at 20 mg/kg: 31.6%
A549
  Activity: 73.23%
OVCAR-5
  Activity: 70.62%
786-0
  Activity: 92.29%
MDA-MB-435
  Activity: 95.83%
BT-549
  Activity: 83.23%
NCI-H226
  Activity: 81.27%
M14
  Activity: 81.83%
SK-MEL-5
  Activity: 84.63%
HT-29
  Activity: 78.73%
T47D
  Activity: 77.03%
PC-3
  Activity: 52.25%
KM12
  Activity: 91.8%
COLO 205
  Activity: 101.3%
RPMI-8226
  Activity: 90.96%
Malme-3M
  Activity: 101.32%
MDA-MB-231
  Activity: 84.64%
NCI-H23
  Activity: 75.79%
OVCAR-3
  Activity: 103.3%
UACC-62
  Activity: 65.06%
SNB-19
  Activity: 100.7%
SK-OV-3
  Activity: 116.37%
SF-268
  Activity: 90.07%
HOP-62
  Activity: 87.79%
NCI-H322M
  Activity: 103.5%
U-251
  Activity: 78.37%
SF-295
  Activity: 122.81%
RXF 393
  Activity: 77.69%
EKVX
  Activity: 80.65%
SNB-75
  Activity: 83.56%
OVCAR-4
  Activity: 87.79%
OVCAR-8
  Activity: 73.83%
SF-539
  Activity: 102.69%
UO-31
  Activity: 59.09%
LOX IMVI
  Activity: 77.92%
